Data from ChEMBL document CHEMBL5303300, “EUbOPEN Chemogenomics Library - Multiplex” (2023).
Several values for one entry are separate records, joined by “and”; a condition that tells them apart may be missing. Identical values can stand only once.

Test system: Fibroblast
Test: Multiplex assay against human fibroblast
Assay type: toxicity, cell-based
Conditions: number of replicates 2
In short: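 Compound was added to live cells that had been stained at seeding with Hoechst33342, BioTracker Green Microtubule Cytoskeleton Dye, MitoTracker Red and Annexin V Alexa Fluor 680, and imaging followed on a CQ1 microscope at 37°C and 5% CO2. CellPathfinder machine-learning gating divided cells into Hoechst high-intensity objects or normal cells, normal cells into healthy, pyknosed or fragmented nuclei, and pyknosed cells into mitotic or apoptotic. Tubulin, mitochondrial-mass and membrane-permeability phenotypes are per cents of healthy-nucleus cells.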

[1] = 12 h, 1 µM, compound concentration 1 uM
[2] = 12 h, 10 µM, compound concentration 10 uM
[3] = 24 h, 1 µM, compound concentration 1 uM
[4] = 24 h, 10 µM, compound concentration 10 uM
[5] = 48 h, 1 µM, compound concentration 1 uM
[6] = 48 h, 10 µM, compound concentration 10 uM

## Br.Cc1cccc(C2CN(C)CCc3c2cc(O)c(O)c3Cl)c1 (configuration not stated)
[1]
  Population Apoptotic (%): 50% and 47%
  Population Fragmented Nuclei (%): 10% and 13%
  Population Healthy Nuclei (%): 79%
  Population Hoechst High Intensity Objects (%): 0%
  Population Membrane Permeable-Phenotype (%): 1% and 4%
  Population Mitochondria Different-Phenotype (%): 0% and 1%
  Population Mitotic Cells (%): 50% and 52%
  Population Normal (%): 100%
  Population Pyknosed Nuclei (%): 10% and 6%
  Population Tubulin-Different-Phenotype (%): 9% and 5%
  Total Cell Count: 210 and 248
[2]
  Population Apoptotic (%): 68% and 66%
  Population Fragmented Nuclei (%): 11% and 13%
  Population Healthy Nuclei (%): 77% and 78%
  Population Hoechst High Intensity Objects (%): 0%
  Population Membrane Permeable-Phenotype (%): 2%
  Population Mitochondria Different-Phenotype (%): 1% and 5%
  Population Mitotic Cells (%): 31% and 33%
  Population Normal (%): 99% and 100%
  Population Pyknosed Nuclei (%): 11% and 8%
  Population Tubulin-Different-Phenotype (%): 10% and 11%
  Total Cell Count: 167 and 173
[3]
  Population Apoptotic (%): 57% and 53%
  Population Fragmented Nuclei (%): 10% and 14%
  Population Healthy Nuclei (%): 82% and 80%
  Population Hoechst High Intensity Objects (%): 0%
  Population Membrane Permeable-Phenotype (%): 1%
  Population Mitochondria Different-Phenotype (%): 0% and 1%
  Population Mitotic Cells (%): 42% and 46%
  Population Normal (%): 99% and 100%
  Population Pyknosed Nuclei (%): 6% and 5%
  Population Tubulin-Different-Phenotype (%): 8% and 3%
  Total Cell Count: 205 and 242
[4]
  Population Apoptotic (%): 50% and 70%
  Population Fragmented Nuclei (%): 10% and 15%
  Population Healthy Nuclei (%): 79% and 78%
  Population Hoechst High Intensity Objects (%): 0%
  Population Membrane Permeable-Phenotype (%): 3% and 0%
  Population Mitochondria Different-Phenotype (%): 0%
  Population Mitotic Cells (%): 50% and 30%
  Population Normal (%): 100%
  Population Pyknosed Nuclei (%): 9% and 5%
  Population Tubulin-Different-Phenotype (%): 8% and 7%
  Total Cell Count: 165 and 174
[5]
  Population Apoptotic (%): 50% and 62%
  Population Fragmented Nuclei (%): 13%
  Population Healthy Nuclei (%): 80% and 83%
  Population Hoechst High Intensity Objects (%): 0%
  Population Membrane Permeable-Phenotype (%): 1% and 2%
  Population Mitochondria Different-Phenotype (%): 1% and 0%
  Population Mitotic Cells (%): 50% and 37%
  Population Normal (%): 99% and 100%
  Population Pyknosed Nuclei (%): 5% and 3%
  Population Tubulin-Different-Phenotype (%): 4% and 1%
  Total Cell Count: 211 and 238
[6]
  Population Apoptotic (%): 44% and 100%
  Population Fragmented Nuclei (%): 12% and 15%
  Population Healthy Nuclei (%): 82%
  Population Hoechst High Intensity Objects (%): 0%
  Population Membrane Permeable-Phenotype (%): 2% and 0%
  Population Mitochondria Different-Phenotype (%): 0%
  Population Normal (%): 100%
  Population Pyknosed Nuclei (%): 5% and 1%
  Population Tubulin-Different-Phenotype (%): 3% and 4%
  Total Cell Count: 178 and 170

## CC(C)S(=O)(=O)c1ccccc1Nc1nc(N[C@@H]2CCCN(CCCCCCCNC(=O)COc3cccc4c3C(=O)N(C3CCC(=O)N(C)C3=O)C4=O)C2)ncc1Cl (some centres not stated)
[1]
  Population Apoptotic (%): 58% and 50%
  Population Fragmented Nuclei (%): 7% and 16%
  Population Healthy Nuclei (%): 50% and 56%
  Population Hoechst High Intensity Objects (%): 0% and 1%
  Population Membrane Permeable-Phenotype (%): 10% and 9%
  Population Mitochondria Different-Phenotype (%): 5% and 6%
  Population Mitotic Cells (%): 41% and 49%
  Population Normal (%): 100% and 98%
  Population Pyknosed Nuclei (%): 42% and 27%
  Population Tubulin-Different-Phenotype (%): 58% and 39%
  Total Cell Count: 178 and 249
[2]
  Population Apoptotic (%): 63% and 51%
  Population Fragmented Nuclei (%): 9% and 14%
  Population Healthy Nuclei (%): 42% and 36%
  Population Hoechst High Intensity Objects (%): 0%
  Population Membrane Permeable-Phenotype (%): 33% and 29%
  Population Mitochondria Different-Phenotype (%): 24% and 26%
  Population Mitotic Cells (%): 36% and 49%
  Population Normal (%): 100% and 99%
  Population Pyknosed Nuclei (%): 47% and 48%
  Population Tubulin-Different-Phenotype (%): 24% and 17%
  Total Cell Count: 191 and 207
[3]
  Population Apoptotic (%): 81% and 86%
  Population Fragmented Nuclei (%): 16% and 21%
  Population Healthy Nuclei (%): 39% and 36%
  Population Hoechst High Intensity Objects (%): 0%
  Population Membrane Permeable-Phenotype (%): 13% and 8%
  Population Mitochondria Different-Phenotype (%): 6% and 5%
  Population Mitotic Cells (%): 18% and 14%
  Population Normal (%): 99% and 100%
  Population Pyknosed Nuclei (%): 43% and 42%
  Population Tubulin-Different-Phenotype (%): 25% and 18%
  Total Cell Count: 189 and 238
[4]
  Population Apoptotic (%): 76% and 74%
  Population Fragmented Nuclei (%): 15% and 16%
  Population Healthy Nuclei (%): 37% and 28%
  Population Hoechst High Intensity Objects (%): 0%
  Population Membrane Permeable-Phenotype (%): 20% and 9%
  Population Mitochondria Different-Phenotype (%): 52% and 73%
  Population Mitotic Cells (%): 23% and 25%
  Population Normal (%): 99%
  Population Pyknosed Nuclei (%): 47% and 55%
  Population Tubulin-Different-Phenotype (%): 50% and 36%
  Total Cell Count: 193 and 186
[5]
  Population Apoptotic (%): 86% and 96%
  Population Fragmented Nuclei (%): 15% and 24%
  Population Healthy Nuclei (%): 46% and 36%
  Population Hoechst High Intensity Objects (%): 0% and 1%
  Population Membrane Permeable-Phenotype (%): 19% and 21%
  Population Mitochondria Different-Phenotype (%): 4% and 6%
  Population Mitotic Cells (%): 13% and 3%
  Population Normal (%): 100% and 98%
  Population Pyknosed Nuclei (%): 38%
  Population Tubulin-Different-Phenotype (%): 24% and 27%
  Total Cell Count: 178 and 207
[6]
  Population Apoptotic (%): 85% and 88%
  Population Fragmented Nuclei (%): 14% and 22%
  Population Healthy Nuclei (%): 35% and 28%
  Population Hoechst High Intensity Objects (%): 1%
  Population Membrane Permeable-Phenotype (%): 7% and 16%
  Population Mitochondria Different-Phenotype (%): 37% and 27%
  Population Mitotic Cells (%): 14% and 11%
  Population Normal (%): 98%
  Population Pyknosed Nuclei (%): 50% and 49%
  Population Tubulin-Different-Phenotype (%): 70% and 53%
  Total Cell Count: 184 and 191

## Cn1ncc(NC(=O)c2nc(-c3c(F)cccc3F)sc2N)c1N1CC[C@@H](N)[C@H](F)CC1
[1]
  Population Apoptotic (%): 60% and 38%
  Population Fragmented Nuclei (%): 18%
  Population Healthy Nuclei (%): 67% and 74%
  Population Mitotic Cells (%): 40%
  Population Normal (%): 100% and 99%
  Population Tubulin-Different-Phenotype (%): 14% and 8%
  Total Cell Count: 170 and 268
[2]
  Population Apoptotic (%): 26% and 21%
  Population Fragmented Nuclei (%): 35%
  Population Healthy Nuclei (%): 48% and 47%
  Population Mitotic Cells (%): 73% and 78%
  Population Normal (%): 100%
  Population Tubulin-Different-Phenotype (%): 34% and 25%
  Total Cell Count: 307 and 502
[3]
  Population Apoptotic (%): 65% and 54%
  Population Fragmented Nuclei (%): 15%
  Population Healthy Nuclei (%): 65% and 73%
  Population Mitotic Cells (%): 34% and 45%
  Population Normal (%): 100%
  Population Tubulin-Different-Phenotype (%): 13% and 7%
  Total Cell Count: 172 and 273
[4]
  Population Apoptotic (%): 27% and 21%
  Population Fragmented Nuclei (%): 48% and 56%
  Population Healthy Nuclei (%): 43% and 38%
  Population Mitotic Cells (%): 72% and 78%
  Population Normal (%): 100% and 99%
  Population Tubulin-Different-Phenotype (%): 38% and 31%
  Total Cell Count: 456 and 659
[5]
  Population Apoptotic (%): 80% and 51%
  Population Fragmented Nuclei (%): 20%
  Population Healthy Nuclei (%): 63% and 69%
  Population Mitotic Cells (%): 20% and 48%
  Population Normal (%): 100%
  Total Cell Count: 193 and 286
[6]
  Population Apoptotic (%): 66% and 54%
  Population Fragmented Nuclei (%): 52% and 60%
  Population Healthy Nuclei (%): 45% and 38%
  Population Mitotic Cells (%): 45%
  Population Normal (%): 100%
  Population Tubulin-Different-Phenotype (%): 43% and 27%
  Total Cell Count: 604 and 928
